Source: paper PMC5045800 (Journal of chromatography. B, Analytical technologies in …, 2016)

Tests used:
[1] = Stability of oncrasins in rat plasma; assay type: in vitro ADME; settings: for Stability after 2 h at room temperature: bench-top, 2 h (data not shown); for Three freeze-thaw cycles stability, percent of nominal concentration: freeze −80°C / thaw RT; for Three freeze-thaw cycles stability, percent of nominal concentration / Long term -80°C (14 days) stability, percent of nominal concentration / Short-term (1h) stability, percent of nominal concentration: n=3, mean ± SD; for Short-term (1h) stability, percent of nominal concentration: room temperature bench-top 1 h
Summary of the method: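 Blank rat plasma was spiked at low and high QC levels, three replicates per level, then measured by LC-MS/MS against freshly prepared samples at the same concentrations. Results are percent of nominal. Short-term bench-top: room temperature for 1, 2 and 3 h. Freeze-thaw: three cycles of −80°C freezing and room-temperature thawing. Long-term: 14 days of storage.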

[2] = Stability of processed sample; assay type: in vitro ADME, rat; settings: plasma extracts; for Deviation from nominal concentration after 24 h in the auto-sampler: 24 h at 15°C (data not shown); for Auto-sampler at 15°C (1h) stability, percent of nominal concentration: n=3, mean ± SD
Summary of the method: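 Spiked rat plasma (50 μL) was mixed with 100 μL acetonitrile internal-standard working solution (125 ng/mL) and centrifuged at 20,800 x g for 5 min at 4°C. The supernatant extracts were held in the auto-sampler at 15°C for 1 h and 24 h. They were then compared with freshly obtained extracts at low and high QC levels in triplicate, by LC-MS/MS.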

[3] = Pharmacokinetic study in rats after intravenous oncrasin-266 formulation; assay type: in vivo, Sprague-Dawley rats; settings: mean ± SD, n=5; for AUC / Cmax: rat plasma; for Cl / Vd / t1/2: rat
Summary of the method: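 Male adult Sprague-Dawley rats received the prodrug formulation IV through a jugular vein cannula at 10, 25 or 50 mg/kg (n=5 per dose). Blood (200 μL) was drawn predose and at 0.0167 to 48 h into heparinized tubes. Plasma was spun at 20,800 x g for 3 min and kept at −80°C. Urine was collected over 0–24 h. Analytes were quantified by validated LC-MS/MS. Each rat's profile was analysed noncompartmentally.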

[4] = analyte after I.V. oncrasin-266 formulation 10 mg/kg
[5] = analyte after I.V. oncrasin-266 formulation 25 mg/kg
[6] = analyte after I.V. oncrasin-266 formulation 50 mg/kg

Structure (SMILES)	Stability after 2 h at room temperature [1]	Deviation from nominal concentration after 24 h in the auto-sampler [2] [%]	AUC [3, 4] [ng·h/mL]	Cmax [3, 4] [ng/mL]	AUC [3, 5] [ng·h/mL]	Cmax [3, 5] [ng/mL]	AUC [3, 6] [ng·h/mL]	Cmax [3, 6] [ng/mL]	Cl [3, 4] [L/kg]	Vd [3, 4] [L/kg]	t1/2 [3, 4] [h]	Cl [3, 5] [L/kg]	Vd [3, 5] [L/kg]	t1/2 [3, 5] [h]	Cl [3, 6] [L/kg]	Vd [3, 6] [L/kg]	t1/2 [3, 6] [h]	further results
O=Cc1cn(Cc2cccc(Cl)c2)c2ccccc12 [NSC-741908]	remained stable	≤ 15	500 ± 420	1560 ± 1550	110 ± 30	330 ± 120	680 ± 420	2140 ± 1730	75.73 ± 86.14	47.04 ± 33.52	1.19 ± 0.93	254.62 ± 108.12	443.15 ± 71.91	1.31 ± 0.39	103.60 ± 67.32	137.64 ± 33.49	1.16 ± 0.52	Three freeze-thaw cycles stability, percent of nominal concentration ([1]; nominal 1 ng/mL): 110.20 ± 6.79%; Three freeze-thaw cycles stability, percent of nominal concentration ([1]; nominal 100 ng/mL): 95.15 ± 4.53%; Long term -80°C (14 days) stability, percent of nominal concentration ([1]; nominal 1 ng/mL): 112.67 ± 2.45%; Long term -80°C (14 days) stability, percent of nominal concentration ([1]; nominal 100 ng/mL): 93.46 ± 5.62%; Short-term (1h) stability, percent of nominal concentration ([1]; nominal 1 ng/mL): 101.00 ± 12.58%; Short-term (1h) stability, percent of nominal concentration ([1]; nominal 100 ng/mL): 99.21 ± 5.62%; Auto-sampler at 15°C (1h) stability, percent of nominal concentration ([2]; nominal 1 ng/mL): 113.44 ± 6.90%; Auto-sampler at 15°C (1h) stability, percent of nominal concentration ([2]; nominal 100 ng/mL): 100.25 ± 2.67%
OCc1cn(Cc2cccc(Cl)c2)c2ccccc12 [Oncrasin-72]	remained stable	≤ 15	2220 ± 330	15550 ± 5330	7150 ± 1960	52440 ± 16750	23700 ± 7950	54790 ± 30600	4.56 ± 0.7	45.06 ± 16.70	7.01 ± 2.81	3.62 ± 0.77	42.55 ± 24.3	7.74 ± 3.95	2.30 ± 0.74	27.78 ± 10.36	8.28 ± 1.34	Three freeze-thaw cycles stability, percent of nominal concentration ([1]; nominal 2 ng/mL): 97.53 ± 5.94%; Three freeze-thaw cycles stability, percent of nominal concentration ([1]; nominal 200 ng/mL): 101.23 ± 10.03%; Long term -80°C (14 days) stability, percent of nominal concentration ([1]; nominal 2 ng/mL): 95.02 ± 8.54%; Long term -80°C (14 days) stability, percent of nominal concentration ([1]; nominal 200 ng/mL): 89.14 ± 0.49%; Short-term (1h) stability, percent of nominal concentration ([1]; nominal 2 ng/mL): 94.87 ± 5.31%; Short-term (1h) stability, percent of nominal concentration ([1]; nominal 200 ng/mL): 110.55 ± 3.0%; Auto-sampler at 15°C (1h) stability, percent of nominal concentration ([2]; nominal 2 ng/mL): 94.90 ± 2.54%; Auto-sampler at 15°C (1h) stability, percent of nominal concentration ([2]; nominal 200 ng/mL): 98.05 ± 6.15%
